Here are results for 14 compounds from ChEMBL document CHEMBL1124524, “Organic phosphorus compounds. 2. Synthesis and coronary vasodilator activity of (benzothiazolylbenzyl) phosphonate derivatives” (1989).

The test has as its system Cavia porcellus. Briefly: Maximum increase in the coronary flow of isolated guinea pig heart when a dose of 10 ug/heart is administered. Type of test: functional. Put shortly: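 Langendorff-perfused isolated guinea pig heart, with Krebs-Henseleit fluid gassed with 95% O2/5% CO2, at 34 ± 1 °C and 60 cm H2O perfusion pressure. Compound was dissolved in propylene glycol at 100 μg/mL and infused at 0.1 mL/min. Coronary flow was read by electromagnetic flowmeter before and after infusion and expressed as percentage gain; mean ± SE of five experiments.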
With `CCOP(=O)(OCC)OCc1ccc(-c2nc3ccccc3s2)cc1`, the “Max increase in coronary flow” value amounted to 47.7%.

Take `CCOP(=O)(Cc1ccc(-c2nc(-c3ccccc3)c(-c3ccccc3)s2)cc1)OCC`: the “Max increase in coronary flow” value turned out to be 23%.

As for `CCOP(=O)(OCC)c1ccc(-c2nc3ccccc3s2)cc1`, the “Max increase in coronary flow” value turned out to be 27.2%.

For `CCOP(=O)(Cc1ccc(-c2nc3ccccc3[nH]2)nc1)OCC`, the “Max increase in coronary flow” value is recorded as 27.1%.

For `CCOP(=O)(CCc1ccc(-c2nc3ccccc3s2)cc1)OCC`, the “Max increase in coronary flow” value is 40.7%.

With `CCOP(=O)(/C=C/c1ccc(-c2nc3ccccc3s2)cc1)OCC`, the “Max increase in coronary flow” value was found to be 49.5%.

Consider `CCOP(=O)(CCOc1ccc(-c2nc3ccccc3s2)cc1)OCC`, for which the “Max increase in coronary flow” value worked out at 27.2%.

For the compound `CCOP(=O)(Cc1ccc(-c2nc3ccccc3s2)s1)OCC`, the “Max increase in coronary flow” value is on record as 51.1%.

`CCOP(=O)(Cc1ccc(-c2nc3ccccc3s2)nc1)OCC`: the “Max increase in coronary flow” value came out at 94%.

Regarding `CCOP(=O)(Cc1cccnc1)OCC`, the “Max increase in coronary flow” value stood at 21.4%.

Consider `CCOP(=O)(Cc1ccc(-c2nc(-c3ccccc3)cs2)cc1)OCC`, for which the “Max increase in coronary flow” value was 60.3%.

With `CCOP(=O)(Cc1ccc(-c2nc3ccccc3o2)nc1)OCC`, the “Max increase in coronary flow” value is reported as 38.7%.

`CCOP(=O)(Cc1ccc(-c2nccs2)nc1)OCC`: the “Max increase in coronary flow” value is on record as 23.2%.

`CCOP(=O)(Cc1ccc(-c2nc3ccccc3s2)cc1)OCC` [FOSTEDIL]: the “Max increase in coronary flow” value was 79.9%.
